Measured values from paper PMC11656131 (Angewandte Chemie (International Ed. in English), 2024).
Entries after “also recorded” stand apart in the source; their conditions may differ.

Biological target: T1, CERT (Homo sapiens, UniProt Q9Y5P4)
T1 sequence (Q9Y5P4 1-598 isoform Q9Y5P4-2): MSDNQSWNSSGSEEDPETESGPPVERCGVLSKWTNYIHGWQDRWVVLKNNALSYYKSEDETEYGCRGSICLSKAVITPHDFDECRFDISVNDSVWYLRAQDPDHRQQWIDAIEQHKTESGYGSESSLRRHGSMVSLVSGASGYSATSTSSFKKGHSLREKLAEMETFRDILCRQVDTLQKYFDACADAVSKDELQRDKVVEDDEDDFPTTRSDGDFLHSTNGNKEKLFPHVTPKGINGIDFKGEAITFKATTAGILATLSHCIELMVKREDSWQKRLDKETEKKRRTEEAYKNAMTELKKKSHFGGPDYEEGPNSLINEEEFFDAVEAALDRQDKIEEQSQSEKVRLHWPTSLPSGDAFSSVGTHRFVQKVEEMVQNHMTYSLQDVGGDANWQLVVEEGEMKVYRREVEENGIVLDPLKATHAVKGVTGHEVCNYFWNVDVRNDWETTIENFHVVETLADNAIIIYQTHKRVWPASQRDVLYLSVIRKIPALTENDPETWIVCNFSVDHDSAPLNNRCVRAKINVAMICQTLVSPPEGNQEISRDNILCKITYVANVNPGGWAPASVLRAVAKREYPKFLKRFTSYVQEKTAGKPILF
Experiment: NanoBRET live-cell CERT assay
Type: cell-based
Conditions: cells pre-treated with SACLAC
Summary of the method: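 HeLa cells (or CERT-deficient HeLa) were transfected with NLuc fused N-terminally to full-length CERT, split into 96-well plates next day and incubated overnight. Nano-Glo Vivazine live-cell substrate was added, then NR-Cer acceptor (0.2 µM, or titrated) with test compound. mBRET was read relative to untreated (100% BRET). Library screen at 0.2 µM in single determination; dose-response in triplicate, Hill fit.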

CCCCCCCCCCCCCCC[C@@H](O)[C@H](CO)NC(=O)CCl [SACLAC]
mBRET after pre-treatment with acid ceramidase inhibitor: no effect on BRET efficiency; also recorded: only slightly elevated mBRET values
